pEC50, pKi: −log10 of the molar value. Activity calls are given as the source filed them. The calls are words filed in the database; no cut-off is given here.

The test system of data set [1] is Lewis lung carcinoma cell line. Nature of the data set: Antitumor activity against mouse LLC cells allografted in C57BL/6 mouse assessed as tumor growth inhibition at 60 mg/kg, ip administerd for 14 days measured on day 15 relative to control. Conditions: read-out: TGI.
The test system of data set [2] is MEF. Nature of the data set: Induction of apoptosis in wild-type MEF assessed as appearance of fragmented nuclei and cell membrane blebbing after 24 hrs by DAPI staining. Particulars: Mus musculus. It is filed as functional, cell-based. A digest of the protocol: (§1)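 MEF wild-type or knockout clones (Bcl2, Bad, Bid, Bak, Bax, Bax/Bak) treated 24 h with compound (15 µM for single-concentration data) or 0.1% DMSO vehicle; apoptosis scored by fragmented nuclei and membrane blebbing. EC50 values are means of three experiments with s.d.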

In data set [3] the target is Bcl-2-like protein 1 (Homo sapiens, UniProt Q07817). Nature of the data set: Displacement of FITC-BIM from recombinant human Bcl-XL expressed in Escherichia coli after 30 mins by fluorescence polarization assay. In a few lines:
(§2)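 Fluorescence polarization competition: serial compound dilutions in 20 mM Hepes-KOH pH 7.4, 150 mM NaCl with 50 nM FITC-BIM; after 5 min, E. coli-expressed recombinant protein added at 1 µM; polarization read after 30 min incubation. Triplicates; Ki from nonlinear regression of competitive binding curves.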

For data set [4], the system named is MEF. Nature of the data set: Induction of apoptosis in Bak-deficient MEF assessed as appearance of fragmented nuclei and cell membrane blebbing after 24 hrs by DAPI staining. Format: functional, cell-based. Conditions: Mus musculus. In a few lines: as §1
For data set [5], the system named is MEF. Nature of the data set: Induction of apoptosis in Bcl2-deficient MEF assessed as appearance of fragmented nuclei and cell membrane blebbing after 24 hrs by DAPI staining. Conditions: Mus musculus. It is filed as functional, cell-based. In a few lines:
as §1

For data set [6], the target named is Apoptosis regulator Bcl-2 (Homo sapiens, UniProt P10415). Nature of the data set: Displacement of FITC-BIM from recombinant human Bcl-2 expressed in Escherichia coli after 30 mins by fluorescence polarization assay. A digest of the protocol:
as §2

In data set [7] the test system is MEF. Nature of the data set: Induction of apoptosis in Bax/Bak-deficient MEF assessed as appearance of fragmented nuclei and cell membrane blebbing after 24 hrs by DAPI staining. Format: functional, cell-based. Particulars: Mus musculus. In a few lines: as §1
Data set [8] has as its system MEF. Nature of the data set: Induction of apoptosis in Bax-deficient MEF assessed as appearance of fragmented nuclei and cell membrane blebbing after 24 hrs by DAPI staining. Conditions: Mus musculus. It is filed as functional, cell-based. A digest of the protocol:
as §1

Data set [9] deals with MEF. Nature of the data set: Induction of apoptosis in Bad-deficient MEF assessed as appearance of fragmented nuclei and cell membrane blebbing after 24 hrs by DAPI staining. Particulars: Mus musculus. It is filed as functional, cell-based. A digest of the protocol: as §1
Data set [10] deals with MEF. Nature of the data set: Induction of apoptosis in Bid-deficient MEF assessed as appearance of fragmented nuclei and cell membrane blebbing after 24 hrs by DAPI staining. It is filed as functional, cell-based. Conditions: Mus musculus. A digest of the protocol:
as §1

The test system of data set [11] is Lewis lung carcinoma cell line. Nature of the data set: Antitumor activity against mouse LLC cells allografted in BD2F mouse assessed as tumor growth inhibition at 1.25 mg/kg, ip administered every other day for 5 treatments relative to control. Format: functional. Conditions: route intraperitoneal, read-out: TGI.
For data set [12], the system named is Mus musculus. Nature of the data set: In vivo activation of Bax in mouse LLC1 cells allografted in C57BL/6J mouse at 1 mg/kg, ip qd administered from day 14 to 17 post tumor implantation measured on day 17 by immunoprecipitation assay. It is filed as functional, organism-based. The arrangement: dose 1 mg/kg. A digest of the protocol:
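Mice carrying tail-vein-injected LLC1 lung tumors received 1 mg/kg intraperitoneally once daily days 14–17 (vehicle 1% DMSO); on day 17 lung lysates were immunoprecipitated with conformation-specific anti-BAX 6A7 antibody to detect activated BAX.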

The species entered for data set [13] is Mus musculus. Nature of the data set: Toxicity in C57BL/6J mouse assessed as effect on femoral muscle. It is filed as organism-based, Muscle tissue. Particulars: in vivo.
Data set [14] concerns Mus musculus. Nature of the data set: Toxicity in C57BL/6J mouse allografted with mouse LLC1 cells assessed as evidence of behavioral side effect at 1 mg/kg, ip qd administered from day 14 to 17 post tumor implantation measured during compound dosing. Also noted: dose 1 mg/kg, route intraperitoneal. It is filed as organism-based. Conditions: in vivo.
Data set [15] relates to Lewis lung carcinoma cell line. Nature of the data set: Antitumor activity against mouse LLC1 cells allografted in C57BL/6J mouse assessed as decrease in ratio of tumor burden to lung area at 1 mg/kg, ip qd administered from day 14 to 17 post tumor implantation measured on day 17 by hematoxylin and eosin staining-based microscopic analysis relative to control. Format: functional. The arrangement: scale not given: the % may be the effect or the level left. Particulars: route intraperitoneal. A digest of the protocol:
(§3)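 LLC1 cells injected via tail vein on day 0; from day 14 to day 17 mice given intraperitoneal injection once daily at 1 mg/kg, vehicle 1% DMSO; euthanized day 17. Lungs inspected visually, and H&E-stained lung sections scored as tumor burden to lung area ratio versus vehicle controls.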

The species named for data set [16] is Mus musculus. Nature of the data set: Toxicity in C57BL/6J mouse assessed as effect on lung. It is filed as organism-based. Particulars: in vivo.
Data set [17] concerns Lewis lung carcinoma cell line. Nature of the data set: Antitumor activity against mouse LLC1 cells allografted in C57BL/6J mouse assessed as reduction of tumor lesions at 1 mg/kg, ip qd administered from day 14 to 17 post tumor implantation measured on day 17 by hematoxylin and eosin staining-based microscopic analysis. It is filed as functional, organism-based. The arrangement: dose 1 mg/kg. In a few lines:
as §3

For data set [18], the species on record is Mus musculus. Nature of the data set: Toxicity in C57BL/6J mouse assessed as effect on heart. Format: organism-based. Particulars: in vivo.
In data set [19] the test system is Mus musculus. Nature of the data set: Toxicity in C57BL/6J mouse allografted with mouse LLC1 cells assessed as mortality at 1 mg/kg, ip qd administered from day 14 to 17 post tumor implantation measured during compound dosing. Conditions: in vivo. Format: organism-based. The arrangement: dose 1 mg/kg, route intraperitoneal.
Data set [20] deals with MEF. Nature of the data set: Induction of apoptosis in MEF assessed as appearance of cell membrane blebbing at 15 uM after 24 hrs by DAPI staining in presence of caspase inhibitor Ac-DEVD-CHO. Format: functional, cell-based. Particulars: Mus musculus. In a few lines:
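MEF cells treated 24 h at 15 µM in presence of caspase inhibitor Ac-DEVD-CHO (10 µM); cell membrane blebbing assessed by microscopy.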

Data set [21] deals with Mus musculus. Nature of the data set: Toxicity in C57BL/6J mouse allografted with mouse LLC1 cells assessed as evidence of gross toxicity at 1 mg/kg, ip qd administered from day 14 to 17 post tumor implantation measured during compound dosing. It is filed as organism-based. Also noted: dose 1 mg/kg, route intraperitoneal. Conditions: in vivo.
Data set [22] has as its system Mus musculus. Nature of the data set: Toxicity in C57BL/6J mouse allografted with mouse LLC1 cells assessed as change in body weight at 1 mg/kg, ip qd administered from day 14 to 17 post tumor implantation measured during compound dosing. It is filed as organism-based. The arrangement: dose 1 mg/kg, route intraperitoneal. Particulars: in vivo.
Data set [23] in a line: Cytotoxicity against C57BL/6J mouse primary splenocytes assessed as effect on apoptosis rate at 10 uM after 72 hrs by DAPI staining. Format: cell-based. Conditions: splenocyte. In a few lines:
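Primary splenocytes exposed 72 hours to 10 µM; apoptosis rate determined by counting apoptotic nuclei; mean with s.d. reported.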

In data set [24] the test system is MEF. Nature of the data set: Induction of apoptosis in MEF assessed as appearance of fragmented nuclei and cell membrane blebbing at 15 uM after 24 hrs by DAPI staining. It is filed as functional, cell-based. Particulars: Mus musculus. A digest of the protocol:
as §1

The test system of data set [25] is MEF. Nature of the data set: Induction of apoptosis in Bid-deficient MEF assessed as appearance of fragmented nuclei and cell membrane blebbing at 15 uM after 24 hrs by DAPI staining. It is filed as functional, cell-based. Particulars: Mus musculus. In a few lines:
as §1

Data set [26] relates to MEF. Nature of the data set: Induction of apoptosis in Bad-deficient MEF assessed as appearance of fragmented nuclei and cell membrane blebbing at 15 uM after 24 hrs by DAPI staining. Conditions: Mus musculus. It is filed as functional, cell-based. In a few lines: as §1
Data set [27] relates to MEF. Nature of the data set: Induction of apoptosis in Bax-deficient MEF assessed as appearance of fragmented nuclei and cell membrane blebbing at 15 uM after 24 hrs by DAPI staining. Particulars: Mus musculus. Format: functional, cell-based. In a few lines: as §1
Data set [28] relates to MEF. Nature of the data set: Induction of apoptosis in Bcl2-deficient MEF assessed as appearance of fragmented nuclei and cell membrane blebbing at 15 uM after 24 hrs by DAPI staining. Format: functional, cell-based. Particulars: Mus musculus. In a few lines: as §1
In data set [29] the test system is MEF. Nature of the data set: Induction of apoptosis in Bax/Bak-deficient MEF assessed as appearance of fragmented nuclei and cell membrane blebbing at 15 uM after 24 hrs by DAPI staining. It is filed as functional, cell-based. Particulars: Mus musculus. In a few lines:
as §1

Data set [30] concerns MEF. Nature of the data set: Induction of apoptosis in Bak-deficient MEF assessed as appearance of fragmented nuclei and cell membrane blebbing at 15 uM after 24 hrs by DAPI staining. It is filed as functional, cell-based. Particulars: Mus musculus. In a few lines:
as §1

Apoptosis regulator Bcl-2, sequence (P10415 whole entry): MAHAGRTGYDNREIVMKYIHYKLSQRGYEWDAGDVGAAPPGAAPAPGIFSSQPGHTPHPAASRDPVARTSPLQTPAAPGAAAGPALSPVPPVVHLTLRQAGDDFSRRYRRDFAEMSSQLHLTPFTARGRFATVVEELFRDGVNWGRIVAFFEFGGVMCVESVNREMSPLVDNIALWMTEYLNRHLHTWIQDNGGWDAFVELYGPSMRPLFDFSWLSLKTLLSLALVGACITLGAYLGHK
Bcl-2-like protein 1, sequence (Q07817 whole entry): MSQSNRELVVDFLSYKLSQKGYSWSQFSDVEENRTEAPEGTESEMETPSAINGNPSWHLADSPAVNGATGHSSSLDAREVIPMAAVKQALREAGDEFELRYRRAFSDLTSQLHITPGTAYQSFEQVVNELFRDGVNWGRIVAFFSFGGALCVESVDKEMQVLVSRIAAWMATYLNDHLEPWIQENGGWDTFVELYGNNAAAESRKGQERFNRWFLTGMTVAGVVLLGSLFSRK

For the compound `O=P1(N(CCCl)CCCl)NCCCO1` (stereo not drawn) [CYCLOPHOSPHAMIDE ANHYDROUS], the inhibition in vivo at 60 mg/kg in data set [1] amounted to 40%.

Consider `CCOc1ccccc1N/N=C1/C(=O)N(c2nc(-c3ccccc3)cs2)N=C1C`, for which the pEC50 in data set [2] was 5.11; in data set [4], 5.22; in [5] it was 5.49; in data set [7], under 4.30; in data set [8] it was under 4.30; in [9], 5.46. Further, in data set [10], the pEC50 is 5.40. The negative logarithm of the Ki (pKi) in data set [3] is under 4.00; in data set [6], 5.52.

Consider `COc1cccc2c1C(=O)c1c(O)c3c(c(O)c1C2=O)C[C@@](O)(C(=O)CO)C[C@@H]3O[C@H]1C[C@H](N)[C@H](O)[C@H](C)O1` [DOXORUBICIN], for which the inhibition in vivo at 1.25 mg/kg in [11] was 40%.

With `CCOc1ccccc1N/N=C1\C(=O)N(c2cc(O)cc(-c3ccc(N(C)C)cc3)c2)N=C1C`, the pEC50 in data set [2] is 5.96; in data set [4], 5.89; in data set [5] it was 6.22; in [7] it was under 4.30; in [8] it was under 4.30; in [9] it was 6.10. Moreover, the pEC50 in [10] was 6.15. For the same compound, the pKi was under 4.00 in data set [3] and 4.92 in [6]. Moreover, the outcome in [12] and in data set [17] was Active. Moreover, the Activity entry in [13] is reported as “Non-toxic”; in [14], “Non-toxic”; in data set [15], 50%; in data set [16], “Non-toxic”; in [18], “Non-toxic”; in [19], “Non-toxic”. For the same compound, the Activity result in data set [21], in [22] and in data set [23] was “Non-toxic” in each case. In addition, the result in data set [20] was inactive.

For the compound `CC1=NN(c2nc(-c3ccccc3)cs2)C(=O)/C1=C/c1ccc2ccccc2c1`, the outcome in data set [24], in data set [25], in data set [26], in data set [27], in data set [28] and in [30] was Active. The pKi is 5.47 in [3] and 5.70 in data set [6]. Also, in data set [29], the result was inactive.

Consider `CC1=NN(c2nc(-c3ccccc3)cs2)C(=O)/C1=C/C(c1ccccc1)c1ccccc1`, for which the result in data set [24], in data set [25], in data set [26], in data set [27], in data set [28] and in data set [30] was Active. Further, the pKi in data set [3] was under 4.00; in [6] it was 5.80. Further, the outcome in [29] was inactive.

Turning to `CCOc1ccccc1N/N=C1\C(=O)N(c2cccc(-c3ccc(N(C)C)cc3)c2)N=C1C`, the result in [24], in data set [25], in data set [26], in data set [27], in data set [28] and in [30] was Active. Besides, the pKi is under 4.00 in [3] and 5.38 in data set [6]. Moreover, in data set [29], the result was inactive.

Regarding `CC1=NN(c2nc(-c3ccccc3)cs2)C(=O)/C1=C/c1ccccc1`, the outcome in [24], in [25], in [26], in data set [27], in data set [28] and in data set [30] was Active. The pKi in data set [3] is 5.62; in [6], 5.72. In addition, the result in data set [29] was inactive.

These data come from ChEMBL document CHEMBL3414479, “Structure-based lead optimization and biological evaluation of BAX direct activators as novel potential anticancer agents” (J Med Chem, 2015).
